Screens (PubChem)
Rows were chosen to be rich in hits. Some 2.6% of all compounds tested hit in one or more screens of this group.
AHR activator = activators of human aryl hydrocarbon receptor. P35869. AHR-responsive luciferase reporter cells, luminescence. activation, % at 5 µM. hit rate 2.5% among 320,000. AID 2796; in the data active = activation above about 47%
proCasp3 act = activates human procaspase-3; P42574; recombinant procaspase-3 D3A, Ac-DEVD-pNA absorbance 405 nm; activation, % at 8.5 µM; hit rate 0.11% among 330,000; AID 463141;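 active = activation above the mean of all tested compounds plus 3 SD, cut at about 21% in these data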
Target sequence (P42574 whole entry D9A/D28A/D175A): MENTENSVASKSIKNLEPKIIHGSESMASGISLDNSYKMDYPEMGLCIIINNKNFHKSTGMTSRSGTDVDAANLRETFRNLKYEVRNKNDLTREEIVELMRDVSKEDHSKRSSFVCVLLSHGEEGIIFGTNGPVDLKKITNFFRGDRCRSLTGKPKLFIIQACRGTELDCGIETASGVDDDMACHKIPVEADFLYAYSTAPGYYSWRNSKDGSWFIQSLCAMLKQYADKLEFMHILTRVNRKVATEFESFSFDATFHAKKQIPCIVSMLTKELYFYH
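System: Procaspase-3 D3A mutant. Medium: Zinc-free 300 mM NaCl, 50 mM HEPES, 0.01% Triton X-100. Schedule: 1 h preincubation plus 2 h reaction at 25 °C. Measured by: 405 nm absorbance of p-nitroaniline, reads at 0 and 120 min. Read-out: percent activation relative to control range.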
PolyA inhibitor = yeast polyadenylation inhibition. S. cerevisiae SKY197-pL101 polyadenylation reporter, beta-gal luminescence; efflux-impaired pdr1/pdr3 knockout yeast; score 100 = 6 SD above DMSO. activity score, % at 12 µM. hit rate 0.02% among 300,000;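 active = lowest replicate activity score at least 50, where 100 means six control SD above control mean; inconclusive = lowest score under 50 but half or more replicates reach 50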;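 note: yeast exposed to compound for 9 h at 30 °C; higher score means more reporter readthrough which indicates perturbed polyadenylation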
proCasp7 act = activates human procaspase-7, counter-screen for procaspase-3 activators; P55210; AID 463210; recombinant procaspase-7, Ac-DEVD-pNA absorbance 405 nm; D23A/D198A/D206A triple mutant, cannot self-cleave; scale: DMSO 0, 5 µM enzyme 100; activation, % at 8.5 µM; hit rate 0.093% among 330,000;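 active = percent activation above the screen-wide mean plus 3 SD, cut at about 25% in these data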
Target sequence (P55210 whole entry D23A/D198A/D206A): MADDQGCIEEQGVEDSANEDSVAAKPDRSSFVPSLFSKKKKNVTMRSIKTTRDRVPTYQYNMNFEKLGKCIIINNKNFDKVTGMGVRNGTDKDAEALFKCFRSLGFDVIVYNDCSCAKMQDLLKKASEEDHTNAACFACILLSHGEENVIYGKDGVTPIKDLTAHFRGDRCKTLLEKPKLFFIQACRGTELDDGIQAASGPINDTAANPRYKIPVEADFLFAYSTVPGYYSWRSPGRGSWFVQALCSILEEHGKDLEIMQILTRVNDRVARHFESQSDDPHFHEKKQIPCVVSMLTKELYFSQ
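Test system: Procaspase-7 triple mutant (PC-7 D3A). Also added: Ac-DEVD-pNA substrate, 400 µM as added. Schedule: 1 h enzyme–compound preincubation and 2 h substrate reaction, both 25 °C. Signal: p-Nitroaniline absorbance at 405 nm, read at 0 and 120 min. Control set: low DMSO alone, high DMSO plus 5 µM PC-7.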
AHR act cf = human AHR activation, confirmation | shares compounds with AHR activator | human cells, AHR-responsive luciferase reporter, luminescence | activation, % at 9 µM | hit rate 87% among 2,300 | AID 2845; in the data active = activation above about 49%;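 note: HepG2 hepatoma cells carrying a DRE-driven firefly luciferase reporter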
PXR counter = activates human PXR in AHR activator counter-screen; hit rate 88% among 2,300; cell-based PXR reporter, luciferase luminescence; shares compounds with AHR activator; activation, % at 11.6 µM; in the data active = activation above about 11%;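 note: human hepatoma DPX-2 cells expressing full-length human PXR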
Each line names hits and unclear results; the compound was inactive in the other large screens (follow-up assays come after a bar, where shown).

CC(=O)c1c(C)[nH]c(C(=O)Nc2ccc(Cl)c(S(=O)(=O)N(C)C)c2)c1C	AHR activator 81 | AHR act cf 83 | PXR counter 53
Cc1c(C(=O)OCC(=O)Nc2ccc(N3CCOCC3)cc2)oc2ccccc12	none
Cc1ccc2c(c1)c(C)c(C)n2CC(O)Cn1nnc2ccccc21 (stereo not given)	none
NC(=O)c1c(NC(=O)c2ccccc2)sc2c1CCC2	AHR activator 125 | AHR act cf 146 | PXR counter 24
Cn1c(CNc2ccc(Cl)cc2)nc2ccccc21	AHR activator 87 | AHR act cf 139 | PXR counter 36
Cc1ccc(C(C(=O)NC2CCCCC2)N(Cc2cccnc2)C(=O)c2csnn2)cc1 (stereo not given)	none
O=C(Nc1ccccc1C(=O)N/N=C/c1ccc(O)cc1)c1ccccc1	AHR activator 102.6 | AHR act cf 88.3 | PXR counter 28.3
OCCC#Cc1c(-c2ccsc2)sc2ccccc12	AHR activator 86 | AHR act cf 62 | PXR counter 13
COc1ccc(/C=N/Nc2nc3ccccc3[nH]2)cc1OC	AHR activator 110.7 | AHR act cf 85.5
COc1cc(-c2ccc3sc(-c4ccsc4)c(C#CCO)c3c2)cc(OC)c1OC	AHR activator 80 (no result: PolyA inhibitor) | AHR act cf 61 | PXR counter 13
CCOC(=O)C1CCN(C(=O)c2ccc(OCC(=O)Nc3ccc(OCC)cc3)c(OC)c2)CC1	none
C/C(=N/NC(=O)c1nnn(-c2nonc2N)c1COc1ccccc1)c1ccc(O)cc1	none
COc1cc(NC(=O)c2cc(C3CC3)on2)c(OC)cc1Cl	AHR activator 95 | AHR act cf 110 | PXR counter 14
Cc1cc(C)c2cccc(NC(=S)NC(=O)c3ccccc3)c2n1	none
CCCCNc1cc(Cl)nc(N)n1	none
COc1ccc(/C=N/Nc2nc(N)cc(Cl)n2)cc1OC	AHR activator 89.0 | AHR act cf 72.3 | PXR counter 16.3
COc1ccc(NS(=O)(=O)c2cc(NC(=O)Cn3cnc4c3c(=O)n(C)c(=O)n4C)ccc2C)cc1	none
CCCC#Cc1ccc2c(c1)COc1c3ccccc3nn1-2	AHR activator 109 | AHR act cf 63 | PXR counter inactive
O=C(O)Cc1ccc(NS(=O)(=O)c2ccc3ccccc3c2)cc1	none
Cc1oc2cc3oc(=O)c(CCC(=O)NCCN4CCOCC4)c(C)c3cc2c1C	none
CCOc1ccc(-c2c(C(=O)N/N=C(\C)c3cccnc3)nnn2-c2nonc2N)cc1	AHR activator 91 | AHR act cf 94 | PXR counter 33
Cc1c(CN2CCC(n3nccc3NC(=O)C3CC3)CC2)[nH]c2ccccc12	AHR activator 85.0, PolyA inhibitor inconclusive | AHR act cf 81.5 | PXR counter 43.2
Cc1ccc(SCC(=O)Nc2ccc(N3CCN(C)CC3)c(F)c2)c(C)c1	none
COc1ccc(Nc2nc(-c3sc(C)nc3C)cs2)c(OC)c1	none
O=C(Cc1coc2ccc3ccccc3c12)Nc1nccs1	AHR activator 79 | AHR act cf 93 | PXR counter 22
CC(Sc1nnc(-c2ccncc2)n1-c1ccc(F)cc1)C(=O)NC1CC1 (stereo not given)	none (no result: PolyA inhibitor)
FC(F)(F)c1cnc(N/N=C/c2ccncc2)c(Cl)c1	AHR activator 93 | AHR act cf 75 | PXR counter 18
COc1ccc(OC)c(Nc2nc(NCCC(C)C)nc(N)c2[N+](=O)[O-])c1	none
Cc1ccccc1OC(C)C(=O)Nc1ccc2c(c1)OCO2 (stereo not given)	AHR activator 102.4 | AHR act cf 50.8 | PXR counter 36.5
Cc1c(C2(O)CCCCC2)[nH]c2ccc(C(F)(F)F)cc12	AHR activator 80.0 (no result: PolyA inhibitor) | AHR act cf 81.2 | PXR counter 44.4
S=c1[nH]c(-c2ccccc2)cn1/N=C/c1ccncc1	AHR activator 88 | AHR act cf 135 | PXR counter inactive
Cc1cccc(NN=C2c3ccccc3-c3ccccc32)c1	AHR activator 88 | AHR act cf 115 | PXR counter 22
N#C/C(=C\c1ccc(-c2ccc(F)cc2)o1)C(=O)Nc1nc(-c2cccs2)cs1	AHR activator 142 | AHR act cf 58 | PXR counter 22
COC(=O)c1ccccc1NC(=O)Cn1ccnc1	AHR activator 104 | AHR act cf 84
O=S(=O)(Nc1ccc(-c2nc3cccnc3s2)cc1)c1cc(F)ccc1F	none
Cc1ccc2cn[nH]c2c1NC(=S)NC(=O)c1ccccc1	none
CC(=O)Nc1nc2ccccc2n1CCOc1ccccc1Cl	none
COc1ccc(OC)c(NC(=O)c2csc(Cl)c2OC)c1	none
COc1cccc(Cn2nnc(C(=O)Nc3cc(C)ccc3OC)c2N)c1	AHR activator 128 | AHR act cf inactive | PXR counter 26
CCCc1nn(C)c(C(=O)Nc2ccc(Cl)cc2)c1Cl	AHR activator 88 | AHR act cf 126 | PXR counter 24
Cn1nc(C(F)(F)F)c(C(=O)Nc2ccc(Cl)cc2)c1Cl	none
CCOc1ccc(/C=N/n2cc(-c3ccccc3)[nH]c2=S)cc1	AHR activator 84 | AHR act cf 108
Cc1cc(CNC(=O)Nc2ccc3c(c2)OCO3)nn1C	none (no result: PolyA inhibitor)
Cc1ccc(S(=O)(=O)N(C)CCCC(=O)N2CCCCC2)cc1	none
COc1cc2c(cc1OC)CN(CC(=O)Nc1ccccc1SC)CC2	none
Cc1ccc(-c2nc3cccnc3s2)cc1NS(=O)(=O)c1ccc2c(c1)OCCO2	AHR activator 105 | AHR act cf 73 | PXR counter 104
Cc1nnc(N2C(=O)c3cccc4c([N+](=O)[O-])ccc(c34)C2=O)s1	AHR activator 87 | AHR act cf 100
Nc1ccc2c(c1)N=[N+]([O-])c1cc(N)ccc1C2	none
Oc1ccccc1Nc1nc(NCc2ccccc2)c2ccccc2n1	none
C=C1C(=O)O[C@@H]2C[C@@H](C)[C@@H]3C=CC(=O)[C@@]3(C)[C@@H](OC(C)=O)[C@H]12	AHR activator 81 | AHR act cf inactive | PXR counter 283
FC(F)(F)c1cc(-c2ccccc2)nc(NCc2cccnc2)n1	AHR activator 90 | AHR act cf inactive | PXR counter 43
O=C(CN1CCN(c2ccccc2O)CC1)Nc1cc(S(=O)(=O)N2CCCC2)ccc1Cl	none (no result: PolyA inhibitor)
CC(C)(C)OC(=O)NC1CNNC1=O (stereo not given)	none (no result: PolyA inhibitor)
CC1=NN(c2ccccc2)C(=O)/C1=C\c1c(C)[nH]n(-c2ccccc2)c1=O	none
COc1ccc(C)cc1NC(=O)c1cccc(C(=O)Nc2cc(C)ccc2OC)c1	none
Nc1nc(-c2ccccc2)c(N=Nc2ccc(Cl)cc2)s1	AHR activator 120 | AHR act cf 88 | PXR counter 14
CCCc1c(C(=O)Nc2ccc(N3CCOCC3)cc2)cnn1-c1ccccc1	AHR activator 83 | AHR act cf 102 | PXR counter 12
O=C(Nc1ccc2c(c1)CCC2)Nc1ccc2c(c1)OCO2	AHR activator 84.8 | AHR act cf 52.4 | PXR counter 42.7
